The source of these data is ChEMBL document CHEMBL4428077, “Synthesis and Biological Evaluation of N-((1-(4-(Sulfonyl)piperazin-1-yl)cycloalkyl)methyl)benzamide Inhibitors of Glycine Transporter-1” (J Med Chem, 2016).

The target of data set [1] is T1, Sodium- and chloride-dependent glycine transporter 1 (Homo sapiens) (UniProt P48067).
T1 sequence (whole entry): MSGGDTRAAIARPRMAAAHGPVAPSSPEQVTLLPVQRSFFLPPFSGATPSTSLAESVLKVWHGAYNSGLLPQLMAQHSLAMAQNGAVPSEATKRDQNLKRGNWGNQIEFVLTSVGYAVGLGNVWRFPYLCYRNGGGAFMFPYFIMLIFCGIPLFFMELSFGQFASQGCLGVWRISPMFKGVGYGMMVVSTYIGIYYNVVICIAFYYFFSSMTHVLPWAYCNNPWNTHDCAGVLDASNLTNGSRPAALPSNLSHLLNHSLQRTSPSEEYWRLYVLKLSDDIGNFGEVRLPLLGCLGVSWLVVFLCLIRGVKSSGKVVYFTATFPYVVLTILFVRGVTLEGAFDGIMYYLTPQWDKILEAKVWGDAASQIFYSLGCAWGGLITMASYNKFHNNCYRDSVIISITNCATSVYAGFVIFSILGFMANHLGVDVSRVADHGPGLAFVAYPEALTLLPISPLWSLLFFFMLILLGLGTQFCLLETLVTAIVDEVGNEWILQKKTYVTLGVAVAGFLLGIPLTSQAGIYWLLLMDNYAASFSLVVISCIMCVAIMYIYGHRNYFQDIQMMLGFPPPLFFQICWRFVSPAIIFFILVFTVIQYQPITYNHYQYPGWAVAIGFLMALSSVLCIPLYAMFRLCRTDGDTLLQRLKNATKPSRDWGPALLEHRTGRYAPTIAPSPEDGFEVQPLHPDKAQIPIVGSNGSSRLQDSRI
The data set is described as follows: Competitive inhibition of glycine transporter-1 (unknown origin) expressed in HEK293 cells at 0.62 to 17 nM in presence of [3H]glycine by scintillation proximity assay. The data set is classed as cell-based. The essentials:
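Whole-cell SPA glycine transport with transfected HEK-293 cells expressing GlyT-1. Increasing [³H]-glycine concentrations were run at several fixed inhibitor concentrations to derive B_max and K_d for glycine and judge the binding mode.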

The nature of data set [2]: Metabolic stability in human liver microsomes assessed as parent compound remaining at 3 uM incubated for 60 mins by LC-MS analysis. Format: ADME, Microsome. The note with it: read-out: Stability.
The target of data set [3] is T2, Sodium- and chloride-dependent glycine transporter 1 (Homo sapiens, UniProt P48067).
T2 sequence (P48067 whole entry): T1 sequence (whole entry)
The data set is described as follows: Inhibition of glycine transporter-1B in human JAR cells assessed as reduction in [14C]glycine uptake preincubated for 10 mins followed by [14C]glycine addition measured after 3 hrs by scintillation proximity assay. The data set is classed as cell-based. The essentials: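 Whole-cell SPA in JAR cells, which endogenously express hGlyT-1b. Cells (50,000 per well) were attached overnight in RPMI/10% FBS at 37 °C, 5% CO₂. [¹⁴C]glycine was then added and incubated 3 h at 37 °C. The assay window was set with unlabeled glycine. A reference standard ran on each plate. IC₅₀ values are means of n ≥ 2.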

The structures appear in SMILES notation. pIC50: −log10 of the molar value. Calls of active or inactive are those of the source. The rule behind the calls is not given here.

In the case of `CN(CC[C@@H](Oc1ccc(-c2ccccc2)cc1)c1ccc(F)cc1)CC(=O)O`, the inhibition result in data set [1] is “inactive”. Take `Cn1cnc(S(=O)(=O)N2CCN(C3(CNC(=O)c4ccc(Cl)cc4Cl)CCCCC3)CC2)c1`: in data set [2], the remaining at 1 h, 3 µM worked out at 5%. Moreover, the pIC50 in data set [3] is 8.67.
